We go through four molecules from ChEMBL document CHEMBL1130202, “Biologically active heteroarotinoids exhibiting anticancer activity and decreased toxicity” (J Med Chem, 1997).

The species named for series [1] is Mus musculus. Briefly: Alopecia in mice observed at low dose with Hypervitaminosis; 1/16. The series is classed as functional, organism-based.
For series [2], the species on record is Mus musculus. Briefly: Alopecia in mice observed at high dose with Hypervitaminosis; 1/16. The series is classed as functional, organism-based.
The species entered for series [3] is Mus musculus. Briefly: Effect of compound on serum Alkaline phosphatase levels in mice at mid dose 1 on day 29. In kind it is functional. An outline of the steps: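 Male B6D2F1 mice dosed daily by oral gavage in corn oil at low, mid 1, mid 2 or high dose. Blood sampled on set days (8, 29, 36, 65) for clinical chemistry, serum alkaline phosphatase and triglycerides. Group mean ± SD reported as % relative to vehicle 1; significance p < 0.05 versus corn oil vehicle.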

The species entered for series [4] is Mus musculus. Briefly: Enlarged spleen in Gross pathological observations in mice with hypervitaminosis A at mid dose 1 with gross observations/total number of mice in group; 0/16. In kind it is functional, organism-based.
The species entered for series [5] is Mus musculus. Briefly: Fracture incidence in mouse at high dose; 2/8.
The species entered for series [6] is Mus musculus. Briefly: Average number of fractures per mouse at lmid dose 1.
The species named for series [7] is Mus musculus. Briefly: Effect of compound on Spleen to body weight ratios in mice at high dose on day 65; all the animals died by day 65. In kind it is functional, organism-based. The essentials: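 Male B6D2F1 mice dosed daily by gavage with compound in corn oil; vehicle 1 (corn oil) controls run to termination on day 65. Low, mid 1, mid 2 and high dose groups, with dosage increases partway through the study. Organ-to-body weight ratios (×1000) taken at necropsy on day 65, reported as mean ± SD for 4 to 8 animals and as % difference from vehicle.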

The species named for series [8] is Mus musculus. Briefly: Effect of compound on white blood cells levels in mice at mid dose 1 on day 65. The series is classed as functional. The essentials: (§1)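 Male B6D2F1 mice were gavaged daily with compound in corn oil at low, mid 1, mid 2 or high dose. Serum triglycerides and circulating white blood cells were measured on the stated day (8, 29, 36, 65). Values are group mean ± SD expressed as % relative to corn-oil vehicle, with significance at p ≤ 0.05.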

The species entered for series [9] is Mus musculus. Briefly: Effect of compound on white blood cells levels in mice at mid dose 2 on day 8. The series is classed as functional. An outline of the steps: as §1
Series [10] is filed under the species Mus musculus. Briefly: Enlarged spleen in Gross pathological observations in mice with hypervitaminosis A at mid dose 1 with gross observations/total number of mice in group; 5/16. The series is classed as functional, organism-based.
The species named for series [11] is Mus musculus. Briefly: Compound toxicity determined by total dose to termination (day 25/65) in mid dose 1. In kind it is functional. The essentials:
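Male B6D2F1 mice given daily oral gavage in corn oil; dosages increased during the study (day 30 or day 51 depending on compound). Cumulative dose in mg/kg administered up to termination (day 65, or day 25 for TTNPB 0.01/0.05 mg/kg/day groups).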

For series [12], the species on record is Mus musculus. Briefly: Compound toxicity determined by total dose to termination (day 25/65) in mid dose 2. The series is classed as functional.
For series [13], the species on record is Mus musculus. Briefly: Fracture incidence in mouse at high dose; 4/7.
The species entered for series [14] is Mus musculus. Briefly: Fracture incidence in mouse at mid dose 2; 6/7.
Series [15] relates to Mus musculus. Briefly: Effect of compound on adrenal to body weight ratios in mice at 0.1 mg/kg/day dose; all the animals died by day 65. The series is classed as functional, organism-based.
Series [16] concerns Mus musculus. Briefly: Effect of compound on adrenal to body weight ratios in mice at 0.4 mg/kg/day dose; all the animals died by day 65. In kind it is functional, organism-based.
In series [17] the test system is Mus musculus. Briefly: Effect of compound on right testicle to body weight ratios in mice at 0.01 mg/kg/day dose on day 25. In kind it is functional, organism-based.
Series [18] has as its system Mus musculus. Briefly: Effect of compound on right testicle to body weight ratios in mice at 0.1 mg/kg/day dose; all the animals died by day 65. The series is classed as functional, organism-based.
The test system of series [19] is Mus musculus. Briefly: Effect of compound on right testicle to body weight ratios in mice at 0.4 mg/kg/day dose on day 65; dead on day 65. The series is classed as functional, organism-based.
The test system of series [20] is Mus musculus. Briefly: Alopecia observed at 0.1 mg/kg/day dose in mice with hypervitaminosis; 10/16. In kind it is functional, organism-based.
Series [21] has as its system Mus musculus. Briefly: Effect of compound on thymus to body weight ratios in mice at 0.4 mg/kg/day dose; all the animals died by day 65. In kind it is functional, organism-based. The essentials: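 Male B6D2F1 mice were dosed daily by gavage in corn oil, with TTNPB given at 0.1–0.8 or 0.01/0.05 mg/kg/day. Thymus-to-body weight ratio (×1000) was taken at necropsy on day 65 against vehicle 1, or on day 25 for the 0.01/0.05 groups against vehicle 2. Mean ± SD of 4–8 animals, reported as % difference from vehicle.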

The test system of series [22] is Mus musculus. Briefly: Alopecia observed at 0.2 mg/kg/day dose with hypervitaminosis; 10/16. In kind it is functional, organism-based.
The test system of series [23] is Mus musculus. Briefly: Enlarged lymph in gross pathological observations with hypervitaminosis A at 0.1 mg/kg/day dose with gross observations/total number of animals in group'' 16/16. The series is classed as functional, organism-based.
The subject of series [24] is Mus musculus. Briefly: Skin scaling at 0.4 mg/kg/day in mice with hypervitaminosis; 15/16. The series is classed as functional, organism-based.
The subject of series [25] is Mus musculus. Briefly: Skin scaling at 0.8 mg/kg/day in mice with hypervitaminosis; 12/16. The series is classed as functional, organism-based.
The test system of series [26] is Mus musculus. Briefly: Approximate day to determine 10% weight loss in mice at 0.01 mg/kg/day. The series is classed as functional. The essentials:
(§2)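 Male B6D2F1 mice dosed daily by gavage in corn oil; body weights followed to termination (day 65, or day 25 for TTNPB 0.01/0.05 mg/kg/day groups) and compared with the matching vehicle group. Value is approximate day of onset of 10% body weight reduction versus vehicle.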

Series [27] has as its system Mus musculus. Briefly: Approximate day to determine 10% weight loss in mice at 0.05 mg/kg/day. The series is classed as functional. An outline of the steps:
as §2

Series [28] deals with Mus musculus. Briefly: Calculated 30-day maximally tolerated dose based on 10% weight loss in mice at 0.01 mg/kg/day. The series is classed as functional.
Series [29] can be described thus: Mortality rate in mice at 0.01 mg/kg/day. To be noted: mouse, in vivo. In kind it is ADME, organism-based. An outline of the steps: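 Male B6D2F1 mice given compound daily by gavage in corn oil at the stated dose levels, with corn oil vehicle controls. Deaths counted as animals found dead or sacrificed moribund, with day(s) of death recorded. Heteroarotinoid groups ran to day 65 and low-dose reference groups to day 25.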

The test system of series [30] is Mus musculus. Briefly: Enlarged spleen in Gross pathological observations with hypervitaminosis A in mice at 0.4 mg/kg/day dose with gross observations/total number of animals in group; 0/16. The series is classed as functional, organism-based.
Series [31] relates to Mus musculus. Briefly: Fracture incidents in mouse at 0.1 mg/kg/day.
For series [32], the system named is Mus musculus. Briefly: Fracture incidents in mouse at 0.8 mg/kg/day; 0/16.
The subject of series [33] is Mus musculus. Briefly: Average number of fractures per mouse at 0.05 mg/kg/day.
The test system of series [34] is Mus musculus. Briefly: Effect of compound on adrenal to body weight ratios in mice at 0.05 mg/kg/day dose; measured on day 25.
The species named for series [35] is Mus musculus. Briefly: Alopecia in mice observed at mid dose 1 with Hypervitaminosis; 2/16. The series is classed as functional, organism-based.
Series [36] is filed under the species Mus musculus. Briefly: Alopecia in mice observed at mid dose 2 with Hypervitaminosis; 3/16. The series is classed as functional, organism-based.
For series [37], the species on record is Mus musculus. Briefly: Effect of compound on white blood cells levels in mice at low dose on day 8. In kind it is functional. An outline of the steps:
as §1

Series [38] is filed under the species Mus musculus. Briefly: Enlarged lymph in gross pathological observations in mice with hypervitaminosis A at mid dose 2 with gross observations/total number of mice in group; 1/16. In kind it is functional, organism-based.
The species entered for series [39] is Mus musculus. Briefly: Skin scaling in mice at high dose with Hypervitaminosis; 2/16. In kind it is functional, organism-based.

Active and inactive are the calls of the source. The rule behind the calls is not given here.

Turning to `CC(/C=C/C=C(\C)c1ccc2c(c1)C(C)(C)CCS2)=C\C(=O)O`, the result in the series listed under Mus musculus [1], in the series listed under Mus musculus [2] and in the series filed under Mus musculus [4] was inactive. The Activity is 135.8 in the series filed under Mus musculus [3], “Weak activity” in the series filed under Mus musculus [5] and 0 in the series listed under Mus musculus [6].

With `C/C(=C\c1ccc(C(=O)O)cc1)c1ccc2c(c1)C(C)(C)CCO2`, the Activity entry was “Toxic” in the series listed under Mus musculus [7]; 5.46 in the series filed under Mus musculus [8]; 5.26 in the series filed under Mus musculus [9]; “Weak activity” in the series filed under Mus musculus [10]; “Weak activity” in the series filed under Mus musculus [13]. Also, the values for the Total dose in the series listed under Mus musculus [11] and in the series filed under Mus musculus [12] were 294.2 mg/kg and 588.4 mg/kg, respectively. The outcome in the series filed under Mus musculus [14] was Active.

Take `C/C(=C\c1ccc(C(=O)O)cc1)c1ccc2c(c1)C(C)(C)CCC2(C)C`: the Activity result in the series on Mus musculus [15] was “Toxic”; with Mus musculus [16], “Toxic”; in the series on Mus musculus [17] it was “Toxic”; with Mus musculus [18] it was “Toxic”; in the series on Mus musculus [19], “Toxic”; with Mus musculus [20], “Weak activity”. Moreover, the Activity result in the series with Mus musculus [21] is “Toxic”; with Mus musculus [22], “Weak activity”; with Mus musculus [26], more than 25; in the series on Mus musculus [27] it was 8; in the series with Mus musculus [31], 5.7; in the series on Mus musculus [33], 3.3. Also, the Activity entry with Mus musculus [34] was “Toxic”. Moreover, the result in the series on Mus musculus [23], in the series with Mus musculus [24] and in the series on Mus musculus [25] was Active. Also, the Max tolerated dose in the series on Mus musculus [28] is more than 0.008 mg/kg. The Mortality in [29] was 0 day of death. Further, the result with Mus musculus [30] and with Mus musculus [32] was inactive.

As to `CC(/C=C/C=C(\C)c1ccc2c(c1)C(C)(C)CCO2)=C\C(=O)O`, the outcome in the series listed under Mus musculus [35], in the series listed under Mus musculus [36], in the series listed under Mus musculus [38] and in the series listed under Mus musculus [39] was inactive. The molecule further came in with an Activity in the series filed under Mus musculus [37] of 4.84.
